Here are results for ten molecules from ChEMBL document CHEMBL3046392, “Antifungal activities of N-arylbenzenesulfonamides against phytopathogens and control efficacy on wheat leaf rust and cabbage club root diseases” (Biosci Biotechnol Biochem, 2002).

Converted amounts (≈) assume the structure as drawn.

Holding throughout (assay type): functional
Experiment [1] has as its system Botrytis cinerea. In words: Antifungal activity against Botryotinia fuckeliana assessed as mycelial growth inhibition after 2 to 6 days. To be noted: read-out: ED50 (the source's name). Summed up: (§1)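 Serially diluted compound was mixed into 1/5-strength PDA plates at […]. A 5-mm agar plug of each fungus was placed at the plate centre, with three replicate plates per concentration per fungus. Plates were incubated at 25 °C for 2–6 days, radial growth was measured, and ED₅₀ for mycelial growth inhibition was derived by probit analysis.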

In experiment [2] the test system is Phytophthora capsici. In words: Antifungal activity against Phytophthora capsici assessed as mycelial growth inhibition after 2 to 6 days. As to conditions: read-out: ED50 (the source's name). The method in brief:
as §1

A further experiment relates to Rhizoctonia solani. As to the kind of experiment: Antifungal activity against Rhizoctonia solani assessed as mycelial growth inhibition after 2 to 6 days. To be noted: read-out: ED50 (the source's name). The method in brief: as §1
A further experiment relates to Globisporangium ultimum. As to the kind of experiment: Antifungal activity against Pythium ultimum assessed as mycelial growth inhibition after 2 to 6 days. As to conditions: read-out: ED50 (the source's name). The method in brief: as §1
In experiment [3] the test system is Plasmodiophora brassicae. As to the kind of experiment: Antifungal activity against Plasmodiophora brassicae in cabbage seedlings transplanted after soil infestation with fungus followed by compound application to soil assessed as cabbage club root disease control efficacy at 500 ug/ml measured after 35 days post fungal inoculation. Summed up: (§2)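 Soil was inoculated with P. brassicae spore suspension (2×10⁶ spores/ml), then cabbage seedlings were transplanted. 10 ml of each compound solution was applied to assess disease suppression. Disease severity was assessed 35 days after inoculation, with control value calculated relative to untreated plants.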

The subject of experiment [4] is Plasmodiophora brassicae. As to the kind of experiment: Antifungal activity against Plasmodiophora brassicae in cabbage seedlings transplanted after soil infestation with fungus followed by compound application to soil assessed as cabbage club root disease control efficacy at 19 ug/ml measured after 35 days post fungal inoculation. The method in brief: as §2
For experiment [5], the system named is Plasmodiophora brassicae. In words: Antifungal activity against Plasmodiophora brassicae in cabbage seedlings transplanted after soil infestation with fungus followed by compound application to soil assessed as cabbage club root disease control efficacy at 167 ug/ml measured after 35 days post fungal inoculation. The method in brief:
as §2

The test system of experiment [6] is Plasmodiophora brassicae. In words: Antifungal activity against Plasmodiophora brassicae in cabbage seedlings transplanted after soil infestation with fungus followed by compound application to soil assessed as cabbage club root disease control efficacy at 56 ug/ml measured after 35 days post fungal inoculation. Summed up: as §2
Experiment [7] deals with Botrytis cinerea. In words: Antifungal activity against Botryotinia fuckeliana infected compound pre-treated tomato seedlings at second-leaf stage assessed as tomato gray mould disease control values at 50 ug/ml measured after 3 to 4 days post fungal inoculation. The method in brief:
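Greenhouse-grown potted tomato seedlings at second-leaf stage were sprayed with compound in water+methanol (95+5) with Tween 20 (250 mg/l), left 24 h, then spray-inoculated with B. cinerea spore suspension. Plants were kept in the dark at 25 °C, 100% RH. Severity was scored after 3–4 days, and control value = 100 × (untreated − treated severity)/untreated severity.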

The test system of the next experiment is Blumeria hordei. As to the kind of experiment: Antifungal activity against Blumeria graminis f. sp. hordei infected compound pre-treated barley seedlings at first-leaf stage assessed as barley powdery mildew disease control values at 50 ug/ml measured after 7 days post fungal inoculation. The method in brief:
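Pot-grown barley seedlings at first-leaf stage were sprayed with compound dissolved in water+methanol (95+5) containing Tween 20 (250 mg/l), left 24 h, then inoculated with the powdery mildew fungus. Control value = 100 × (untreated − treated severity)/untreated severity.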

Experiment [8] deals with Phytophthora capsici. In words: Antifungal activity against Phytophthora capsici infected on compound pre-treated tomato seedlings at second-leaf stage assessed as tomato late blight disease control values at 50 ug/ml measured after 3 to 4 days post fungal inoculation.
The subject of a further experiment is Pyricularia grisea. In words: Antifungal activity against Magnaporthe grisea infected on compound pre-treated rice seedlings at second-leaf stage assessed as rice blast disease control values at 50 ug/ml measured after 5 days post fungal inoculation. Summed up:
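Rice seedlings grown in greenhouse pots at 25±5 °C, sprayed with compound in water+methanol (95+5) containing Tween 20 (250 mg/l) as wetting agent, left 24 h, then inoculated with M. grisea. Disease severity read as percentage infected leaf area 5 days after inoculation. Control value (%) = 100 × (untreated severity − treated severity)/untreated severity.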

A further experiment concerns Corticium. As to the kind of experiment: Antifungal activity against Corticium sasaki Matsu infected compound pre-treated rice seedlings at third-leaf stage assessed as rice sheath blight disease control values at 50 ug/ml measured after 4 days post fungal inoculation. The method in brief:
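Rice seedlings at third-leaf stage were sprayed with compound in water+methanol (95+5) plus Tween 20 (250 mg/l) and left 24 h. They were inoculated with 7-day-old wheat–rice bran cultures of C. sasaki and held 4 days dark at 25 °C, 100% RH, then 4 days in a growth chamber (25 °C, 100% RH, 12 h light). Control value was calculated from disease severity relative to untreated plants.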

Another experiment has as its system Puccinia recondita. In words: Antifungal activity against Puccinia recondita infected on compound pre-treated wheat seedlings at first-leaf stage assessed as wheat leaf rust disease control values at 50 ug/ml measured after 7 days post fungal inoculation. Summed up:
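First-leaf wheat seedlings were sprayed with compound in water+methanol (95+5) with Tween 20 (250 mg/l) and left 24 h. They were sprayed with P. recondita spores (0.67 g/l, Tween 20 250 mg/l) and kept 1 day in a moist chamber at 20 °C, then moved to an incubation room. Infected leaf area was rated 7 days post-inoculation and converted to a control value relative to untreated plants.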

`O=S(=O)(Nc1ccccc1)c1ccccc1` [PHENYL(PHENYLSULFONYL)AMINE]: the EC50 in the experiment with Botrytis cinerea [1] is 239 µg/mL (≈ 1030 µM); in the experiment on Phytophthora capsici [2], 66.6 µg/mL (≈ 285 µM); in the experiment with Rhizoctonia solani it was 68.9 µg/mL (≈ 295 µM); in the experiment with Globisporangium ultimum, 75.4 µg/mL (≈ 323 µM).

For the molecule `O=[N+]([O-])c1cccc(S(=O)(=O)Nc2ccc([N+](=O)[O-])cc2C(F)(F)F)c1`, the EC50 with Phytophthora capsici [2] was determined as 233 µg/mL (≈ 595 µM); with Rhizoctonia solani it was 26.2 µg/mL (≈ 67 µM); with Globisporangium ultimum, 155 µg/mL (≈ 397 µM).

Turning to `O=[N+]([O-])c1ccc(NS(=O)(=O)c2ccc(Cl)c(C(F)(F)F)c2)c(Cl)c1` [FLUSULFAMIDE], the Activity with Plasmodiophora brassicae [3] worked out at 62%. The Efficacy is listed as 0% in the experiment on Plasmodiophora brassicae [4], 42% in the experiment on Plasmodiophora brassicae [5] and 17% in the experiment with Plasmodiophora brassicae [6].

In the case of `O=[N+]([O-])c1ccc(NS(=O)(=O)c2ccccc2)c(C(F)(F)F)c1`, the EC50 with Botrytis cinerea [1] is 33.1 µg/mL (≈ 95.6 µM); in the experiment on Phytophthora capsici [2], 18.5 µg/mL (≈ 53.4 µM); with Rhizoctonia solani it was 28.5 µg/mL (≈ 82.3 µM); with Globisporangium ultimum it was 19.3 µg/mL (≈ 55.8 µM).

Regarding `O=[N+]([O-])c1cccc(S(=O)(=O)Nc2ccc([N+](=O)[O-])cc2Cl)c1`, the EC50 with Botrytis cinerea [1] is 63.6 µg/mL (≈ 178 µM); in the experiment on Phytophthora capsici [2], 7 µg/mL (≈ 19.6 µM); in the experiment on Rhizoctonia solani it was 34.8 µg/mL (≈ 97.3 µM); in the experiment with Globisporangium ultimum, 7.2 µg/mL (≈ 20.1 µM).

For the molecule `O=[N+]([O-])c1ccc(NS(=O)(=O)c2ccccc2)c(Cl)c1`, the Activity in the experiment with Botrytis cinerea [7] amounted to 0%; in the experiment with Blumeria hordei, 2%; with Phytophthora capsici [8], 0%; in the experiment on Pyricularia grisea, 3%; with Corticium it was 0%; with Puccinia recondita, 9%. Moreover, the EC50 in the experiment on Botrytis cinerea [1] was 28 µg/mL (≈ 89.5 µM); in the experiment on Phytophthora capsici [2], 9 µg/mL (≈ 28.8 µM); in the experiment with Rhizoctonia solani, 14.4 µg/mL (≈ 46 µM); with Globisporangium ultimum it was 5.4 µg/mL (≈ 17.3 µM). Also, the Efficacy with Plasmodiophora brassicae [3] is reported as 95%; in the experiment with Plasmodiophora brassicae [4] it was 17%; with Plasmodiophora brassicae [5] it was 82%; with Plasmodiophora brassicae [6], 83%.

Regarding `O=[N+]([O-])c1ccc(NS(=O)(=O)c2ccccc2)cc1`, the EC50 is 65.7 µg/mL (≈ 236 µM) with Botrytis cinerea [1], 10.3 µg/mL (≈ 37 µM) in the experiment on Phytophthora capsici [2], 42.3 µg/mL (≈ 152 µM) in the experiment with Rhizoctonia solani and 6.9 µg/mL (≈ 24.8 µM) in the experiment with Globisporangium ultimum.

As to `O=S(=O)(Nc1ccc(F)c(C(F)(F)F)c1)c1ccccc1`, the EC50 with Botrytis cinerea [1] was 10.7 µg/mL (≈ 33.5 µM); with Phytophthora capsici [2], 5.6 µg/mL (≈ 17.5 µM); with Rhizoctonia solani it was 16.8 µg/mL (≈ 52.6 µM); in the experiment with Globisporangium ultimum, 13.5 µg/mL (≈ 42.3 µM).

`O=[N+]([O-])c1cccc(S(=O)(=O)Nc2ccc(F)c(C(F)(F)F)c2)c1`: the EC50 in the experiment with Botrytis cinerea [1] is 3.5 µg/mL (≈ 9.61 µM); in the experiment on Phytophthora capsici [2], 60.8 µg/mL (≈ 167 µM); with Rhizoctonia solani it was 6 µg/mL (≈ 16.5 µM); in the experiment with Globisporangium ultimum it was 10.1 µg/mL (≈ 27.7 µM).

In the case of `O=S(=O)(Nc1ccc(C(F)(F)F)cc1)c1ccccc1`, the Activity in the experiment with Botrytis cinerea [7], in the experiment on Blumeria hordei, with Phytophthora capsici [8], in the experiment on Pyricularia grisea, in the experiment on Corticium and with Puccinia recondita was 0% in each case. The EC50 in the experiment with Botrytis cinerea [1] is 14.8 µg/mL (≈ 49.1 µM); with Phytophthora capsici [2] it was 14.6 µg/mL (≈ 48.5 µM); in the experiment with Rhizoctonia solani, 24.1 µg/mL (≈ 80 µM); with Globisporangium ultimum, 11.7 µg/mL (≈ 38.8 µM). Also, the Efficacy with Plasmodiophora brassicae [3], in the experiment on Plasmodiophora brassicae [4], in the experiment on Plasmodiophora brassicae [5] and with Plasmodiophora brassicae [6] was 0% throughout.
